These results are taken from ChEMBL document CHEMBL1268877, “Novel rhodanine derivatives induce growth inhibition followed by apoptosis” (Bioorg Med Chem Lett, 2010).

Each structure is given as a SMILES string. Calls of active or inactive are those of the source. The calls are words filed in the database; no cut-off is given here.

For orientation: IC50 means the concentration at which inhibition is half-maximal.

For data set [1], the system named is CCRF-CEM. Put plainly: Cytotoxicity against human CEM cells after 6 days by trypan blue assay. The class given is functional, cell-based. The gist of the method: (§1)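 Trypan blue exclusion on CEM T-cell leukemia cells given 10, 50, 100 or 250 µM compound (DMSO as vehicle control); live cells counted every 24 h after addition until control culture reached stationary phase; independent experiments; IC50 estimated at 48 and 72 h.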

Data set [2] relates to CCRF-CEM. Put plainly: Cytotoxicity against human CEM cells at 10 to 250 uM by LDH release assay. In kind it is functional, cell-based. Particulars: TDE = time-dependent effect. The method in brief: (§2)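 LDH release measured at 490 nm from CEM cells exposed to 10, 50, 100 and 250 µM compound for 24, 48 and 72 h; expressed as percent LDH release; SD from three independent experiments.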

Data set [3] is described as follows: Cytotoxicity against human 8E5 cells at 250 uM after 24 to 48 hrs by MTT assay. In kind it is cell-based. In general terms: Tetrazolium dyes change colour on reduction, which living cells bring about.
The subject of data set [4] is CCRF-CEM. Put plainly: Induction of cell cycle arrest in human CEM cells assessed as decrease in accumulation at G2/M phase at 10 to 250 uM after 48 hrs by propidium iodide staining-based FACS analysis. In kind it is functional. The gist of the method:
(§3)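 CEM cells treated 48 h with 10, 20, 50, 100 or 250 µM compound or DMSO vehicle, then fixed, stained with propidium iodide and analysed by flow cytometry (10,000 cells per sample); percent cells in subG1, G1, S and G2/M quantified; SD from three independent experiments.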
For orientation: Flow cytometry measures light scatter and fluorescence of single cells or particles in a stream.

The subject of data set [5] is CCRF-CEM. In words: Cytotoxicity against human CEM cells after 24 to 72 hrs by LDH release assay. In kind it is functional, cell-based. The gist of the method: as §2
Data set [6] has as its system CCRF-CEM. Put plainly: Cytotoxicity against human CEM cells at 250 uM after 6 days by trypan blue assay. In kind it is functional, cell-based. The gist of the method:
as §1

Data set [7] deals with CCRF-CEM. In words: Cytotoxicity against human CEM cells at 10 to 250 uM by trypan blue assay. The class given is functional, cell-based. Particulars: TDE = time-dependent effect. The method in brief:
as §1

For data set [8], the system named is CCRF-CEM. Put plainly: Cytotoxicity against human CEM cells assessed as mild induction of ROS production at 20 uM after 4 hrs by H2DCFDA staining-based flow cytometry. The class given is functional, cell-based. The method in brief: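 CEM cells treated with 20 µM compound for 1, 2 and 4 h; ROS production quantified by flow cytometry, with unstained and dye-stained cells as references and H2O2 as positive control.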

Data set [9] relates to CCRF-CEM. In words: Induction of apoptosis in human CEM cells assessed as chromosomal DNA fragmentation at 20 uM after 72 hrs by agarose gel electrophoresis. The class given is functional, cell-based. The method in brief: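 Chromosomal DNA extracted from CEM cells treated with 20 µM compound and harvested at 12, 24, 36, 48 and 72 h (DMSO control), then resolved on 1% agarose gel beside a 2-log DNA ladder.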

In data set [10] the test system is CCRF-CEM. In words: Induction of cell cycle arrest in human CEM cells assessed as decrease in accumulation at G1 phase at 10 to 250 uM after 48 hrs by propidium iodide staining-based FACS analysis. In kind it is functional. The gist of the method: as §3
Data set [11] relates to CCRF-CEM. In words: Cytotoxicity against human CEM cells after 72 hrs by trypan blue assay. The class given is functional, cell-based. The gist of the method:
as §1

The test system of data set [12] is CCRF-CEM. In words: Cytotoxicity against human CEM cells at 10 uM after 24 to 48 hrs by MTT assay. In kind it is functional, cell-based. The method in brief: (§4)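 CEM T-cell leukemia cells cultured with 10, 50, 100 and 250 µM compound (DMSO vehicle control), harvested after 24 and 48 h for MTT assay; percent viable cells calculated taking DMSO-treated cells as 100%; SD from three independent experiments.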

Data set [13] deals with CCRF-CEM. Put plainly: Cytotoxicity against human CEM cells after 48 hrs by trypan blue assay. The class given is functional, cell-based. The gist of the method: as §1
In data set [14] the test system is CCRF-CEM. In words: Antiproliferative activity against human CEM cells assessed as inhibition of [3H]thymidine incorporation at 10 to 250 uM after 24 to 48 hrs by scintillation counting. In kind it is functional, cell-based. The method in brief:
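[3H]-thymidine added to CEM T-cell leukemia cells treated with 10, 50, 100 or 250 µM compound; radioactive counts per minute (cpm) calculated and plotted; data from independent experiments.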

For data set [15], the system named is CCRF-CEM. In words: Induction of cell cycle arrest in human CEM cells assessed as accumulation at subG1 phase at 10 to 250 uM after 48 hrs by propidium iodide staining-based FACS analysis. The class given is functional. The gist of the method: as §3
In data set [16] the test system is CCRF-CEM. In words: Induction of cell cycle arrest in human CEM cells assessed as accumulation at S phase at 10 to 50 uM after 48 hrs by propidium iodide staining-based FACS analysis. In kind it is functional. The method in brief: as §3
In data set [17] the test system is CCRF-CEM. Put plainly: Cytotoxicity against human CEM cells at 10 to 250 uM after 24 to 48 hrs by MTT assay. The class given is functional, cell-based. The gist of the method: as §4
The nature of data set [18]: Cytotoxicity against human 8E5 cells at 10 to 250 uM after 24 to 48 hrs by MTT assay. In kind it is cell-based.

Consider `CCN1C(=O)/C(=C\c2ccccc2)SC1=S`, for which the Activity result in the data set with CCRF-CEM [1] was “Dose-dependent effect”; in the data set on CCRF-CEM [2], “tde”; in data set [3], “Toxic”; with CCRF-CEM [5] it was “Dose-dependent effect”; in the data set on CCRF-CEM [7] it was “tde”. Besides, the outcome in the data set on CCRF-CEM [4], in the data set with CCRF-CEM [6], in the data set with CCRF-CEM [8], in the data set with CCRF-CEM [9], in the data set on CCRF-CEM [10] and with CCRF-CEM [12] was Active. The result in the data set on CCRF-CEM [15] and in the data set on CCRF-CEM [16] was Active. Besides, the IC50 with CCRF-CEM [11] stood at 6 µM; in the data set on CCRF-CEM [13] it was 8 µM. Further, the inhibition entry in the data set with CCRF-CEM [14] was “Active”.

As to `CCN1C(=O)C(=C(C)C)OC1=S`, the Activity result in the data set with CCRF-CEM [1] was “Dose-dependent effect”; in the data set on CCRF-CEM [7], “tde”; in data set [18], “Non-toxic”. Besides, the result in the data set on CCRF-CEM [17] and with CCRF-CEM [6] was Active. In addition, the values for the IC50 with CCRF-CEM [11] and with CCRF-CEM [13] were 50 µM and 80 µM, respectively.

Consider `CC(C)=C1C(=O)N(C)C(=S)N1C`, for which the Activity result with CCRF-CEM [1] was “Dose-dependent effect”; in the data set with CCRF-CEM [7], “tde”; in data set [18], “Non-toxic”. Further, the result in the data set with CCRF-CEM [17] and in the data set on CCRF-CEM [6] was Active. Besides, the values for the IC50 in the data set with CCRF-CEM [11] and in the data set with CCRF-CEM [13] were 40 µM and 70 µM, respectively.
